ChEMBL document CHEMBL3272173, “Synthesis and biological activity of peptide antagonists of luliberin (luteinizing hormone-releasing hormone)” (J Med Chem, 1979)
Blank lines part the entries; values can stand above or below the compound they belong to. Peptide text beside a SMILES is read from it.

Tests used:
[1] = target: T1, Gonadotropin-releasing hormone receptor (Rattus norvegicus) (UniProt P30969); assay: In vitro antagonist activity at GNRHR in CD rat anterior pituitary gland assessed as ratio of molar concentration of compound to LH-RH for inhibition of LH-RH-stimulated LH release after 4 hrs by radioimmunoassay
T1 sequence (whole entry): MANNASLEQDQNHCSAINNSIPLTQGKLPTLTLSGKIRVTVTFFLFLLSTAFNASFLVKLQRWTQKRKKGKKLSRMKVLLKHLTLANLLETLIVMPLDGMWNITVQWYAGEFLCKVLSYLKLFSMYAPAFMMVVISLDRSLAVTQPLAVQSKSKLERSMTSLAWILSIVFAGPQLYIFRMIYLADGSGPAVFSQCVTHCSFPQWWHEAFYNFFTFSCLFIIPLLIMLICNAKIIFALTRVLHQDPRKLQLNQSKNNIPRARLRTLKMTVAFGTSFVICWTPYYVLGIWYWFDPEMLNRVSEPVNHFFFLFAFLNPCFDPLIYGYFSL
Outline: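 Monolayers were cultured 4 days from dissociated anterior pituitary cells of diestrus CD rats. They were exposed in duplicate to LH-RH (2-5 × 10^-10 M) plus multiple analogue concentrations in serum-free DME for 4 h at 37 °C. LH in the medium was measured by radioimmunoassay. The ED50 molar ratio is the analogue:LH-RH molar ratio giving 50% inhibition of LH-RH-stimulated LH release.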

Rattus norvegicus [2] = assay: Antiovulatory activity in sc dosed CD rat assessed as blockade of ovulation administered as six doses at 1200, 1230, 1300, 1350, 1400 and 1450 hrs during proestrus stage measured during estrus stage by dissecting microscopic analysis; format: functional
Outline: (§1)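 Cycling Charles River CD rats were given six subcutaneous injections of analogue in 0.1 mL propylene glycol on the afternoon of proestrus, and controls received vehicle alone. Rats were killed the next morning (estrus). Ovulating animals were scored and ova in the oviducts were counted under a dissecting microscope.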

Rattus norvegicus [3] = assay: Antiovulatory activity in CD rat assessed as blockade of ovulation at 1 mg, sc administered as six doses at 1200, 1230, 1300, 1350, 1400 and 1450 hrs during proestrus stage measured during estrus stage by dissecting microscopic analysis; format: functional; outline: as §1
[4] = target: T1, Gonadotropin-releasing hormone receptor (Rattus norvegicus); assay: In vitro antagonist activity at GNRHR in CD rat anterior pituitary gland assessed as inhibition of LH-RH-stimulated LH release at compound to LH-RH molar ratio of 28 after 4 hrs by radioimmunoassay; conditions: concentration not given here
Outline: (§2)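 Anterior pituitaries from diestrus CD rats (200-250 g) were dissociated enzymatically (collagenase, hyaluronidase, then Viokase). Cells were cultured 4 days at 1.67 × 10^5 cells/mL in DME with 10% horse serum and 2.5% fetal calf serum, then washed serum-free. Duplicate cultures received LH-RH (2-5 × 10^-10 M) with a single analogue concentration in serum-free DME for 4 h at 37 °C. LH in the medium was measured by RIA and reported as % inhibition of LH-RH-stimulated release.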

[5] = target: T1, Gonadotropin-releasing hormone receptor (Rattus norvegicus); assay: In vitro antagonist activity at GNRHR in CD rat anterior pituitary gland assessed as inhibition of LH-RH-stimulated LH release at compound to LH-RH molar ratio of 4000 after 4 hrs by radioimmunoassay; conditions: concentration not given here; outline: as §2
[6] = Solubility of the compound in water; format: physicochemical
Rattus norvegicus [7] = assay: Antiovulatory activity in CD rat assessed as blockade of ovulation at 0.1 mg, sc administered as six doses at 1200, 1230, 1300, 1350, 1400 and 1450 hrs during proestrus stage measured during estrus stage by dissecting microscopic analysis; format: functional; conditions: in the assay text read “at 1 mg” for “at 0.1 mg”; outline: as §1
[8] = target: T1, Gonadotropin-releasing hormone receptor (Rattus norvegicus); assay: In vitro antagonist activity at GNRHR in CD rat anterior pituitary gland assessed as inhibition of LH-RH-stimulated LH release at compound to LH-RH molar ratio of 10 after 4 hrs by radioimmunoassay; conditions: concentration not given here; outline: as §2
Rattus norvegicus [9] = assay: Antiovulatory activity in CD rat assessed as blockade of ovulation at 3 mg, sc administered as six doses at 1200, 1230, 1300, 1350, 1400 and 1450 hrs during proestrus stage measured during estrus stage by dissecting microscopic analysis; format: functional; outline: as §1
Rattus norvegicus [10] = assay: Antiovulatory activity in CD rat assessed as blockade of ovulation at 5 mg, sc administered as six doses at 1200, 1230, 1300, 1350, 1400 and 1450 hrs during proestrus stage measured during estrus stage by dissecting microscopic analysis; format: functional; outline: as §1
[11] = target: T1, Gonadotropin-releasing hormone receptor (Rattus norvegicus); assay: In vitro antagonist activity at GNRHR in CD rat anterior pituitary gland assessed as inhibition of LH-RH-stimulated LH release at compound to LH-RH molar ratio of 20 after 4 hrs by radioimmunoassay; conditions: concentration not given here; outline: as §2
Rattus norvegicus [12] = assay: Antiovulatory activity in CD rat assessed as blockade of ovulation at 0.3 mg, sc administered as six doses at 1200, 1230, 1300, 1350, 1400 and 1450 hrs during proestrus stage measured during estrus stage by dissecting microscopic analysis; format: functional; outline: as §1
[13] = target: T1, Gonadotropin-releasing hormone receptor (Rattus norvegicus); assay: In vitro antagonist activity at GNRHR in CD rat anterior pituitary gland assessed as inhibition of LH-RH-stimulated LH release at compound to LH-RH molar ratio of 200 after 4 hrs by radioimmunoassay; conditions: concentration not given here; outline: as §2

ED50 [1]: 22.3 molar ratio
inhibition [4]: 60%
Structure (SMILES): CCNC(=O)[C@@H]1CCCN1C(=O)[C@H](CCCNC(=N)N)NC(=O)[C@H](CC(C)C)NC(=O)[C@@H](CC(C)C)NC(=O)[C@H](Cc1ccc(O)cc1)NC(=O)[C@H](CO)NC(=O)[C@H](Cc1c[nH]c2ccccc12)NC(=O)[C@H](CCC(N)=O)NC(=O)OCc1ccccc1.Cl
ED50 (Rattus norvegicus [2]): >1 mg
inhibition (INH) (Rattus norvegicus [3]): 20%

inhibition [5]: 10%
Structure (SMILES): CC(C)C[C@H](NC(=O)CNC(=O)[C@H](Cc1ccc(O)cc1)NC(=O)[C@H](CO)NC(=O)[C@H](Cc1c[nH]c2ccccc12)NC(=O)[C@H](Cc1cnc[nH]1)NC(=O)OCc1ccccc1)C(=O)N[C@@H](CCCNC(=N)N)C(=O)N1CCC[C@H]1C(=O)O (HELM PEPTIDE1{[O=C(OCc1ccccc1)[*:2]].H.W.S.Y.G.L.R.P}$$$$V2.0)

solubility [6]: 1000 µg/mL
Structure (SMILES): CC(C)C[C@H](NC(=O)[C@@H](Cc1c[nH]c2ccccc12)NC(=O)[C@H](Cc1ccc(O)cc1)NC(=O)[C@H](CO)NC(=O)[C@H](Cc1c[nH]c2ccccc12)NC(=O)[C@H](COCc1ccccc1)NC(=O)OC(C)(C)C)C(=O)N[C@@H](CCCNC(=N)N)C(=O)N1CCC[C@H]1C(=O)NCC(N)=O.Cl
ED50 (Rattus norvegicus [2]): 0.05 mg
inhibition (INH) (Rattus norvegicus [7]): 100%

inhibition [8]: 90%
ED50 [1]: 1.5 molar ratio
Structure (SMILES): CC(C)C[C@H](NC(=O)[C@@H](Cc1ccccc1)NC(=O)[C@H](Cc1ccc(O)cc1)NC(=O)[C@H](CO)NC(=O)[C@H](Cc1c[nH]c2ccccc12)NC(=O)[C@H](COCc1ccccc1)NC(=O)OCc1ccccc1)C(=O)N[C@@H](CCCNC(=N)N)C(=O)N1CCC[C@H]1C(=O)NCC(N)=O.Cl
ED50 (Rattus norvegicus [2]): >3 mg
inhibition (INH) (Rattus norvegicus [9]): 40%

ED50 [1]: 1.5 molar ratio
inhibition [11]: 100%
Structure (SMILES): CCNC(=O)[C@@H]1CCCN1C(=O)[C@H](CCCNC(=N)N)NC(=O)[C@H](CC(C)C)NC(=O)[C@@H](Cc1c[nH]c2ccccc12)NC(=O)[C@H](Cc1ccc(O)cc1)NC(=O)[C@H](CO)NC(=O)[C@H](Cc1c[nH]c2ccccc12)NC(=O)[C@@H](NC(=O)OCc1ccccc1)[C@@H](C)CC.Cl
inhibition (INH) (Rattus norvegicus [10]): 0%
ED50 (Rattus norvegicus [2]): >5 mg

inhibition [5]: 33%
Structure (SMILES): CC(C)C[C@H](NC(=O)CNC(=O)[C@H](Cc1ccc(O)cc1)NC(=O)[C@H](CO)NC(=O)[C@H](Cc1c[nH]c2ccccc12)NC(=O)[C@H](CCC(N)=O)NC(=O)OCc1ccccc1)C(=O)N[C@@H](CCCNC(=N)N)C(=O)N1CCC[C@H]1C(=O)NCC(N)=O.Cl (HELM PEPTIDE1{[O=C(OCc1ccccc1)[*:2]].Q.W.S.Y.G.L.R.P.G.[am]}$$$$V2.0)
ED50 (Rattus norvegicus [2]): >1 mg

Structure (SMILES): CC(=O)O.CCNC(=O)[C@@H]1CCCN1C(=O)[C@H](CCCNC(=N)N)NC(=O)[C@H](CC(C)C)NC(=O)[C@H](NC(=O)[C@H](Cc1ccc(O)cc1)NC(=O)[C@H](CO)NC(=O)[C@H](Cc1c[nH]c2ccccc12)NC(=O)[C@H](CCC(N)=O)NC(=O)OCc1ccccc1)[C@@H](O)c1ccccc1
inhibition (INH) (Rattus norvegicus [12]): 100%
ED50 (Rattus norvegicus [2]): 0.1 mg

inhibition [13]: 74%
Structure (SMILES): CC(=O)O.CCNC(=O)[C@@H]1CCCN1C(=O)[C@H](CCCNC(=N)N)NC(=O)[C@H](CC(C)C)NC(=O)[C@H]1CCCN1C(=O)[C@H](Cc1ccc(O)cc1)NC(=O)[C@H](CO)NC(=O)[C@H](Cc1c[nH]c2ccccc12)NC(=O)[C@H](CCC(N)=O)NC(=O)OCc1ccccc1
ED50 (Rattus norvegicus [2]): 1 mg
inhibition (INH) (Rattus norvegicus [9]): 100%
